Experimental data pooled from the literature.
Cell line: A549
Observed: cell growth or viability

SMILES | method | time | IC50 [µM]
COc1ccccc1/C=C/CNCC(O)COc1cccc2[nH]ccc12 (centres unmarked) | CCK-8 | 72 h | 26.9
COc1ccc2c(c1)/C(=N/NC(=O)c1cc3ccccc3[nH]1)C(=O)N2 | – | – | 6.68
COc1c(C)cnc(COc2ccc(NC(=O)Nc3ccc(Cl)cc3)cc2)c1C | MTT | 72 h | 13.7
COc1ccccc1OCCNC[C@@H](O)COc1cccc2[nH]c3ccccc3c12 | CCK-8 | – | 23.4
COc1ccnc(COc2ccc(NC(=O)Nc3cccc(C(F)(F)F)c3)cc2)c1OC | MTT | 72 h | 6.65
O=C(NC(=S)N1CCCC1)c1ccc2ccccc2c1 | – | 48 h | 4.22
C=CC(=O)Nc1cc(Nc2nc(Nc3cnn(C)c3)c3sccc3n2)c(OC)cc1N(C)CCN(C)C | MTT | – | > 50
COc1cc2ncnc(Nc3ccc(F)c(Cl)c3)c2cc1NC(=O)N/N=C/c1cccn1CCCN1CCCCC1 | MTT | 72 h | 3.08
Cc1cccc(-n2ncc(Br)c(Br)c2=O)c1 | resazurin | 96 h | 1.62
COc1c(C)c(OS(=O)(=O)c2ccc3ccccc3c2)c(C)c(OS(=O)(=O)c2ccc3ccccc3c2)c1C(=O)/C=C/c1ccccc1 | SRB | 72 h | > 50
CCCCC[C@H](O)CC(=O)CCc1ccc(O)c(OC)c1 | SRB | – | 208
C=CC(=O)Nc1cc(Nc2nc(N3CCc4sccc4C3)c3cccnc3n2)c(OC)cc1N1CCSCC1 | MTT | – | 23.9
CCN(CC)C/C=N/NC(=O)Nc1cc2c(Nc3ccc(F)c(Cl)c3)ncnc2cc1OC | MTT | 72 h | 6.19
CCCc1ccc(OCC(O)CNC/C=C/c2ccccc2OC)cc1 (centres unmarked) | CCK-8 | 72 h | 31.6
COc1cc2ncnc(Nc3ccc(F)c(Cl)c3)c2cc1NC(=O)N/N=C/CN(C)C | MTT | 72 h | 5.52
Cc1ccc(C)n1-c1ccc(C(=O)NNC=O)cc1 | MTT | 72 h | 219
C=C(Cl)C(=O)Nc1cc(Nc2nc(Nc3cnn(C)c3)c3sccc3n2)c(OC)cc1N1CCN(C)CC1 | MTT | – | 0.655
O=C1Nc2ccc(Cl)cc2/C1=N/NC(=O)c1cc2ccccc2[nH]1 | – | – | 19.7
C=CC(=O)N1CCC[C@@H](n2nc(-c3ccc(Oc4ccccc4)cc3)c3c(N)ncnc32)C1 | – | – | > 10
CC(=O)OCCOC(=O)[C@]1(C)CC[C@]2(C)CC[C@]3(C)C4=CC=C5C(=CC(=O)C(O)=C5C)[C@]4(C)CC[C@@]3(C)[C@@H]2C1 | MTT | 48 h | 3.19
CC(C)Cc1ccc(-c2nn(-c3ccc(S(C)(=O)=O)cc3)cc2/C=N/N=c2\[nH]c(-c3ccc(Br)cc3)cs2)cc1 | MTT | 48 h | 15.3

SMILES | method | time | IC50 [µM]
O=C(Nc1nnc(-c2cc3ccccc3[nH]2)s1)c1cc2c([nH]c3ccccc32)c(-c2ccccc2)n1 | MTT | 72 h | 3
Cc1ccc(NC(=O)CSc2nnc(Cn3cnc4c3c(=O)n(C)c(=O)n4C)n2-c2ccccc2)c(C)c1 | MTT | – | 7.39
O=C(N/N=C/CN1CCOCC1)Nc1cc2c(Nc3ccc(F)c(Cl)c3)ncnc2cc1O[C@H]1CCOC1 | MTT | 72 h | 5.62
CNC(=O)c1cc(Oc2ccc(NC(=O)Nc3ccc(Cl)c(C(F)(F)F)c3)cc2)ccn1 | MTT | 24 h | > 40
COc1ccccc1/C=C/CNCC(O)COc1ccc2[nH]ccc2c1 (centres unmarked) | CCK-8 | 72 h | 25.4
Brc1ccc(Nc2nc(NCc3ccccc3)nc(NCc3ccccc3)n2)cc1 | SRB | 72 h | 14.9
COc1cc2ncnc(Nc3ccc(F)c(Cl)c3)c2cc1NC(=O)N/N=C/CN1CCCC1 | MTT | 72 h | 5.67
COc1c(C)cnc(COc2ccc(NC(=O)Nc3cc(F)cc(F)c3)cc2)c1C | MTT | 72 h | 10.2
O=C(NCCc1ccccc1)NNC(=O)c1ccc(Nc2nccc(-c3cccnc3)n2)cc1 | MTT | – | 23.7
COc1ccc(C(=O)O[C@@H]2CN3Cc4c(cc5c(c4OC)OCO5)[C@@]24C=C[C@H](OC)C[C@@H]34)cc1OC | WST-1 | – | 2.6
CC1=C(O)C(=O)C=C2C1=CC=C1[C@@]2(C)CC[C@@]2(C)[C@@H]3C[C@](C)(C(=O)OCCCN4C(=O)C5C=CC=CC5C4=O)CC[C@]3(C)CC[C@]12C (some centres unmarked) | MTT | 48 h | 3.65
O=C(NC(=S)Nc1ccccc1)c1ccc2ccccc2c1 | – | 48 h | 6.86
Cc1c(OCC(F)(F)F)ccnc1COc1ccc(NC(=O)Nc2ccc(Cl)cc2)cc1 | MTT | 72 h | 2.39
CCN(CC)C(=S)NC(=O)c1ccc2ccccc2c1 | – | 48 h | 4.76
CCC(=O)Nc1cc(Nc2nc(N3CCc4sccc4C3)c3cccnc3n2)c(OC)cc1N1CCOCC1 | MTT | – | > 50
C#Cc1cccc(Nc2ncnc3cc(OCCOC)c(OCCOC)cc23)c1 | MTT | – | 19.4
O=C([O-])c1ccc(-n2nc(-c3ccccc3O)nc2-c2ccccc2[O-])cc1.O=C([O-])c1ccc(-n2nc(-c3ccccc3O)nc2-c2ccccc2[O-])cc1.[Ti+4] | MTT | 72 h | 20
O=C(CN1C(=O)/C(=C/c2ccco2)SC1=S)Nc1ccccc1 | MTT | – | 14.9
C=CC(=O)Nc1cc(Nc2nc(N3CCc4sccc4C3)c3cccnc3n2)c(OC)cc1N1CCN(C(C)=O)CC1 | MTT | – | > 50
Cc1ccc(-c2csc(Nc3ccc4c(O)ncnc4c3)n2)cc1 | MTT | – | 27
